In ChEMBL document CHEMBL4251648, “Synthesis and bioevaluation and doking study of 1H-pyrrolo[2,3-b]pyridine derivatives bearing aromatic hydrazone moiety as c-Met inhibitors” (Eur J Med Chem, 2018):
pIC50: −log10 of the molar value. Calls of active or inactive are those of the source. The rule behind the calls is not given here.

Tests used:
A549 [1] = experiment: Antiproliferative activity against human A549 cells after 72 hrs by MTT assay; format: functional, cell-based
In short: (§1)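 Cells grown in MEM with 10% FBS. About 4×10³ cells per well, pre-incubated 24 h at 37°C in 5% CO₂. Compound added at final concentrations, then 72 h. MTT added at 5 µg/mL final for 4 h at 37°C. Tested three times; IC50 taken as the average of […] determinations.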

HepG2 = experiment: Antiproliferative activity against human HepG2 cells after 72 hrs by MTT assay; format: functional, cell-based
In short: as §1, with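 “37°C. Formazan dissolved in DMSO and read at 492 nm against 630 nm reference.” for “37°C.”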

MCF7 = experiment: Antiproliferative activity against human MCF7 cells after 72 hrs by MTT assay; format: functional, cell-based; in short: as §1
PC-3 = experiment: Antiproliferative activity against human PC3 cells after 72 hrs by MTT assay; format: functional, cell-based; in short: as §1
A549 [2] = experiment: Antiproliferative activity against human A549 cells at 0.08 to 8 ug/ml by MTT assay; format: functional, cell-based; conditions: TDE = time-dependent effect
[3] = molecular target: Hepatocyte growth factor receptor (Homo sapiens, UniProt P08581); experiment: Inhibition of c-Met (unknown origin) using FAM-labeled peptide substrate after 10 mins by mobility shift assay
A549 [4] = experiment: Induction of apoptosis in human A549 cells assessed as change in cell morphology at 0.8 uM after 12 hrs by acridine orange staining-based fluorescence microscopic method; format: functional
In short: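 A549 cells in MEM with 10% FBS, about 2×10⁴ per well, pre-incubated 24 h at 37°C in 5% CO₂. Given drug-free medium or 0.80 µM compound for 12 h. Stained with acridine orange in PBS at 10 µg/mL final for 10 min in the dark, washed three times with PBS, and nuclear morphology viewed by fluorescence microscopy.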

A549 [5] = experiment: Cell cycle arrest in human A549 cells assessed as accumulation at G1 phase at 4 uM after 12 hrs by propidium iodide staining-based flow cytometry (reference value: 27.08%); format: functional
A549 [6] = experiment: Cell cycle arrest in human A549 cells assessed as accumulation at S phase at 4 uM after 12 hrs by propidium iodide staining-based flow cytometry (reference value: 48.44%); format: functional
A549 [7] = experiment: Cell cycle arrest in human A549 cells assessed as accumulation at G2/M phase at 4 uM after 12 hrs by propidium iodide staining-based flow cytometry (reference value: 23.62%); format: functional
A549 [8] = experiment: Cell cycle arrest in human A549 cells assessed as accumulation at sub-G1 phase at 4 uM after 12 hrs by propidium iodide staining-based flow cytometry (reference value: 0.06%); format: functional
[9] = molecular target: Vascular endothelial growth factor receptor 2 (Homo sapiens, UniProt P35968); experiment: Inhibition of VEGFR2 (unknown origin)
[10] = molecular target: Epidermal growth factor receptor (Homo sapiens, UniProt P00533); experiment: Inhibition of EGFR (unknown origin)
[11] = molecular target: T1, Receptor-type tyrosine-protein kinase FLT3 (Homo sapiens, UniProt P36888); experiment: Inhibition of FLT3 (unknown origin)
T1 sequence (P36888 whole entry): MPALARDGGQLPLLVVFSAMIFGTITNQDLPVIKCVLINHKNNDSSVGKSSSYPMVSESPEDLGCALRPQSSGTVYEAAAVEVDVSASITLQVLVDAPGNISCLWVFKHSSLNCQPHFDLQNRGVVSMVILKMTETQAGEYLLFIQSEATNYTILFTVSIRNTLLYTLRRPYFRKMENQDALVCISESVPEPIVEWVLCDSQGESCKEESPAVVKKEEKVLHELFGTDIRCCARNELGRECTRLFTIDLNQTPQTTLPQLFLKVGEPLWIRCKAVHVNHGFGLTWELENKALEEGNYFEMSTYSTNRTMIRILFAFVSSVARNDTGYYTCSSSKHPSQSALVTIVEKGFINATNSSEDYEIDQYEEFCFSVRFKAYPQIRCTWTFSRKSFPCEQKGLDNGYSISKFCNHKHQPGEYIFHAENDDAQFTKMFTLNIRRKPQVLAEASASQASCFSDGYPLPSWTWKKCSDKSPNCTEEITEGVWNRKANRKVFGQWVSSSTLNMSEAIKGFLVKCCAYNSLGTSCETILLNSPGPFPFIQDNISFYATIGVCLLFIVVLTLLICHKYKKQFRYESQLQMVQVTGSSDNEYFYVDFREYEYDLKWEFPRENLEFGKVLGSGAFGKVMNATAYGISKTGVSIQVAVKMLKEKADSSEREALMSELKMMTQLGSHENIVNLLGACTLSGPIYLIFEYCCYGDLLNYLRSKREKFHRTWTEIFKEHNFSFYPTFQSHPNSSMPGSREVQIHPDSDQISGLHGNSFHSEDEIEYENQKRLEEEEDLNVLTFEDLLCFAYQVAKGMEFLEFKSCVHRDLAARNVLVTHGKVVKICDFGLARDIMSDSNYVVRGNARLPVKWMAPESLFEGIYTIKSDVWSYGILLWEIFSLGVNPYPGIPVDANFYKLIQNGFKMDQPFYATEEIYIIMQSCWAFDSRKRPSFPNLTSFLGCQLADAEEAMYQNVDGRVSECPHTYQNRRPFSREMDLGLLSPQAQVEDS

Chain of Vascular endothelial growth factor receptor 2 (P35968 whole entry): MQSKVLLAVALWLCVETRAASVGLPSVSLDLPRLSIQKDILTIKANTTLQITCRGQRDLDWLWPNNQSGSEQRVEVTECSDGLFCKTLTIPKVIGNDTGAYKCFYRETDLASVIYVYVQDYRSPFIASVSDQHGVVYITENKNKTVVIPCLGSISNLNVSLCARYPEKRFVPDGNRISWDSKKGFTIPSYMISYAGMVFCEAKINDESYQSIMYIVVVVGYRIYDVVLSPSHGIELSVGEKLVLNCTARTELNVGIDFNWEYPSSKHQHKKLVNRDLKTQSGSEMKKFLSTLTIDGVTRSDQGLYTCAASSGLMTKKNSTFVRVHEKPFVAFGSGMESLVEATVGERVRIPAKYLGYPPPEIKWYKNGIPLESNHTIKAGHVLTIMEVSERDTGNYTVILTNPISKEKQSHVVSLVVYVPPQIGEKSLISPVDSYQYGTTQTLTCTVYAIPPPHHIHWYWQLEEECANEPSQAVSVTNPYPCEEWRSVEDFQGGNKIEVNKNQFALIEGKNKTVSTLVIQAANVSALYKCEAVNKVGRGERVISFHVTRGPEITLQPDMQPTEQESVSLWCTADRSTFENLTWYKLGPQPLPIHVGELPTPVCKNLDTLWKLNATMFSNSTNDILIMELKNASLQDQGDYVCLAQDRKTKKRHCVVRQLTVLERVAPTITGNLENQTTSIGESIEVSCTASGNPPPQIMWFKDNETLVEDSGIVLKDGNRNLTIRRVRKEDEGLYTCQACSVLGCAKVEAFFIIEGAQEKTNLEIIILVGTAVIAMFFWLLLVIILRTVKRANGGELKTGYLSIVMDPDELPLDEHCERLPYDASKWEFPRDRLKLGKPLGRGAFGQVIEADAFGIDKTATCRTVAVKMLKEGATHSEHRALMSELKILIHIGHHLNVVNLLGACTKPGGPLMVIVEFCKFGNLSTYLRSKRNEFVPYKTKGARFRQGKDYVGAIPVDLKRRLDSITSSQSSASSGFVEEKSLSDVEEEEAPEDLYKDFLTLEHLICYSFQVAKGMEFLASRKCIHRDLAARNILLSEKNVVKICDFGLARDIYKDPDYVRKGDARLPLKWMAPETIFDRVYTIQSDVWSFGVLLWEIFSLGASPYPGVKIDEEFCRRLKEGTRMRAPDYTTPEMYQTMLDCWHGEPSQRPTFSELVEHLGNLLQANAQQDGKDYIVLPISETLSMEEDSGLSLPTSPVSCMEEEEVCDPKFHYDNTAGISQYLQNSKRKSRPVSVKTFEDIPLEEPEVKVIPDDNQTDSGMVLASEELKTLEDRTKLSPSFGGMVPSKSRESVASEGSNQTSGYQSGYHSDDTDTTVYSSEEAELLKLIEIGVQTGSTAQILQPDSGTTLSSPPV
Chain of Hepatocyte growth factor receptor (P08581 whole entry): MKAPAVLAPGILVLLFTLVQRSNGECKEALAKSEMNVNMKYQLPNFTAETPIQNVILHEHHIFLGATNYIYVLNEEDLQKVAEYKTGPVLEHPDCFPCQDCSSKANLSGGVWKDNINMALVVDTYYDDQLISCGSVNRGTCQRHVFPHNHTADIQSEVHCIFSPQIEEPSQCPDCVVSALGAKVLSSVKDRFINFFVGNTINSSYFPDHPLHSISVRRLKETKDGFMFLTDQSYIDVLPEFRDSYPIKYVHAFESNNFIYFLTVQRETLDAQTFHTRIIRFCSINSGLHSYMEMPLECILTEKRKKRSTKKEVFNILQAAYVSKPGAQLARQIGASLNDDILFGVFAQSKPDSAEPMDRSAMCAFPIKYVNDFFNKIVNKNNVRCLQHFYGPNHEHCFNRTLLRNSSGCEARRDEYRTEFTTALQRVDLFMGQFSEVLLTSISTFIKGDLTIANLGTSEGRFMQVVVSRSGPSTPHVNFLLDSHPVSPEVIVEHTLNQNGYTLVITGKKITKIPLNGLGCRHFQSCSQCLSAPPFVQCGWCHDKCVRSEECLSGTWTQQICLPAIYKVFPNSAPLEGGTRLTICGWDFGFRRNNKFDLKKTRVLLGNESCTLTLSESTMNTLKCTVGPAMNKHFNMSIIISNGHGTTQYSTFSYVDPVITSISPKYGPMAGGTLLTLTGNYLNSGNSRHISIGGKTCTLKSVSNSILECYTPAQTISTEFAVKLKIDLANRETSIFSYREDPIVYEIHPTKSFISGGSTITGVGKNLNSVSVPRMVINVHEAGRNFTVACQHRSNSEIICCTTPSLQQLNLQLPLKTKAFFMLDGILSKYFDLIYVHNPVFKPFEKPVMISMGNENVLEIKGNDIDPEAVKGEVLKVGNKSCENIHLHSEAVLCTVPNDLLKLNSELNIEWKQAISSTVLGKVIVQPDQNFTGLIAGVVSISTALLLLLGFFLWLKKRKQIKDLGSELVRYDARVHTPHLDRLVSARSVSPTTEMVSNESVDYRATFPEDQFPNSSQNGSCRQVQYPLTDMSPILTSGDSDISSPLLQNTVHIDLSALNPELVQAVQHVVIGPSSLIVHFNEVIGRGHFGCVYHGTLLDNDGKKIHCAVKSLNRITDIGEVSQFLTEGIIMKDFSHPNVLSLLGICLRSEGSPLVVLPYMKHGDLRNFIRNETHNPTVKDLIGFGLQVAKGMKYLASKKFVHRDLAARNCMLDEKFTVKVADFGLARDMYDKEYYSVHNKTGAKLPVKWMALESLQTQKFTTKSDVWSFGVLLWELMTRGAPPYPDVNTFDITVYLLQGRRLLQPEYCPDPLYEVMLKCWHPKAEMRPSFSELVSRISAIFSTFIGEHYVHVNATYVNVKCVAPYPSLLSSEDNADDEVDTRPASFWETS
Chain of Epidermal growth factor receptor (P00533 whole entry): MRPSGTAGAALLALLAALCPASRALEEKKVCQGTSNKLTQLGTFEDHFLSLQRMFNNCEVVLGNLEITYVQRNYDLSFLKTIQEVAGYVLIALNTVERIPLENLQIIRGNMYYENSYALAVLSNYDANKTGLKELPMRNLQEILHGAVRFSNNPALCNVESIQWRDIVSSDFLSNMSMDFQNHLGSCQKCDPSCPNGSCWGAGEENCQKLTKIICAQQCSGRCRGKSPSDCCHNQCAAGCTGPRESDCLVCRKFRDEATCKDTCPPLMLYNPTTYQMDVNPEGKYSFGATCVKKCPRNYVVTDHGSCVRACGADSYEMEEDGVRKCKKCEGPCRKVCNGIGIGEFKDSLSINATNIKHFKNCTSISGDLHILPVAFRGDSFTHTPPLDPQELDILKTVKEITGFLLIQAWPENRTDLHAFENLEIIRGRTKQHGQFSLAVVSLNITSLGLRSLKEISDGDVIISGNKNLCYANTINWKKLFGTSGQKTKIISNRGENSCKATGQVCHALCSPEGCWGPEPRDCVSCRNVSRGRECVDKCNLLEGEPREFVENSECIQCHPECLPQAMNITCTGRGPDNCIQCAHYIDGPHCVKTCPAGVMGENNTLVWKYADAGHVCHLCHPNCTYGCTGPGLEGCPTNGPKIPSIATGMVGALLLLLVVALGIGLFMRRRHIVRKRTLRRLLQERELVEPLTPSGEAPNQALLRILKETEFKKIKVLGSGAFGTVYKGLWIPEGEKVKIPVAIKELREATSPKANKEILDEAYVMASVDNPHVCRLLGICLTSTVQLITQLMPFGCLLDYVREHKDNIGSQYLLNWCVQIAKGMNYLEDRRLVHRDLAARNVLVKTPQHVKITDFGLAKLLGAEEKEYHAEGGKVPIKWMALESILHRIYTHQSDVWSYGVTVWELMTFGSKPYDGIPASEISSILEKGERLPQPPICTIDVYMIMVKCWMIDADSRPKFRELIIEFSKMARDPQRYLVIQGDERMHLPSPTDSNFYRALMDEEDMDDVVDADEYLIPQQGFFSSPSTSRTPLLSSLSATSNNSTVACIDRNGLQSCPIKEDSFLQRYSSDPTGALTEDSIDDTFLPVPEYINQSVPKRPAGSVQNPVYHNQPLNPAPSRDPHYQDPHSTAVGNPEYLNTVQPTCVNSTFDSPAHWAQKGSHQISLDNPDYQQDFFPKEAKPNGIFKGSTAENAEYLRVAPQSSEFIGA

In the case of O=C(N/N=C/c1ccc(Br)cc1)Nc1ccc(Oc2ccnc3[nH]ccc23)c(F)c1, the Activity (A549 [1]) was “Dose-dependent effect”, the pIC50 (A549 [1]; Homo sapiens, A549, 72 h, read-out: IC50) was 6.09 and the Activity (HepG2) was “Dose-dependent effect”. For the same compound, the pIC50 (HepG2; Homo sapiens, HepG2, 72 h, read-out: IC50) was 6.00, the Activity (MCF7) was “Dose-dependent effect” and the pIC50 (MCF7; Homo sapiens, MCF7, 72 h, read-out: IC50) was 6.03. For the same compound, the Activity (PC-3) was “Dose-dependent effect”, the pIC50 (PC-3; Homo sapiens, PC-3, 72 h, read-out: IC50) was 6.04 and the Activity (A549 [2]) was “Tde”. For the same compound, the pIC50 [3] was 6.30, the Activity (A549 [4]) was “Active” and the Activity (A549 [5]) was 10.67%. For the same compound, the Activity (A549 [6]) was 7.08%, the Activity (A549 [7]) was 79.86% and the Activity (A549 [8]) was 0.01%. For the same compound, the pIC50 [9] was 5.05, the pIC50 [10] was < 4.00 and the pIC50 [11] was 5.59.
